SMILES strings stand for the structures. Active and inactive are the calls of the source.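 How the source made its calls, unless noted: active means Her2 level under about 52% in both replicate screens, with viability over 70% of control (limit read from the data); inconclusive means Her2 under the limit in one screen only, or viability under 70%; inactive means Her2 level above the set limit.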

Test [1] is described as follows: Her2 expression decrease, cell viability multiplex – SKBR3 breast tumor cells, AlphaScreen, ATP viability, primary screen (AID 461).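 On Her2 level: lower value means less Her2 protein in the cells.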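 On viability: percent of carrier control wells set as 100% viability.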 The conditions noted are these: SKBR3 Her2 protein level, 18-24 h, measured here: SKBR3 viability, ATP luminescence, at 10 µM.
In test [2] the target is Receptor tyrosine-protein kinase erbB-2 (Homo sapiens) (UniProt P04626). The description is as above. The conditions noted are these: 18-24 h, at 10 µM, stronger effect = lower value.
Chain of Receptor tyrosine-protein kinase erbB-2 (Homo sapiens) (P04626 whole entry, looked up): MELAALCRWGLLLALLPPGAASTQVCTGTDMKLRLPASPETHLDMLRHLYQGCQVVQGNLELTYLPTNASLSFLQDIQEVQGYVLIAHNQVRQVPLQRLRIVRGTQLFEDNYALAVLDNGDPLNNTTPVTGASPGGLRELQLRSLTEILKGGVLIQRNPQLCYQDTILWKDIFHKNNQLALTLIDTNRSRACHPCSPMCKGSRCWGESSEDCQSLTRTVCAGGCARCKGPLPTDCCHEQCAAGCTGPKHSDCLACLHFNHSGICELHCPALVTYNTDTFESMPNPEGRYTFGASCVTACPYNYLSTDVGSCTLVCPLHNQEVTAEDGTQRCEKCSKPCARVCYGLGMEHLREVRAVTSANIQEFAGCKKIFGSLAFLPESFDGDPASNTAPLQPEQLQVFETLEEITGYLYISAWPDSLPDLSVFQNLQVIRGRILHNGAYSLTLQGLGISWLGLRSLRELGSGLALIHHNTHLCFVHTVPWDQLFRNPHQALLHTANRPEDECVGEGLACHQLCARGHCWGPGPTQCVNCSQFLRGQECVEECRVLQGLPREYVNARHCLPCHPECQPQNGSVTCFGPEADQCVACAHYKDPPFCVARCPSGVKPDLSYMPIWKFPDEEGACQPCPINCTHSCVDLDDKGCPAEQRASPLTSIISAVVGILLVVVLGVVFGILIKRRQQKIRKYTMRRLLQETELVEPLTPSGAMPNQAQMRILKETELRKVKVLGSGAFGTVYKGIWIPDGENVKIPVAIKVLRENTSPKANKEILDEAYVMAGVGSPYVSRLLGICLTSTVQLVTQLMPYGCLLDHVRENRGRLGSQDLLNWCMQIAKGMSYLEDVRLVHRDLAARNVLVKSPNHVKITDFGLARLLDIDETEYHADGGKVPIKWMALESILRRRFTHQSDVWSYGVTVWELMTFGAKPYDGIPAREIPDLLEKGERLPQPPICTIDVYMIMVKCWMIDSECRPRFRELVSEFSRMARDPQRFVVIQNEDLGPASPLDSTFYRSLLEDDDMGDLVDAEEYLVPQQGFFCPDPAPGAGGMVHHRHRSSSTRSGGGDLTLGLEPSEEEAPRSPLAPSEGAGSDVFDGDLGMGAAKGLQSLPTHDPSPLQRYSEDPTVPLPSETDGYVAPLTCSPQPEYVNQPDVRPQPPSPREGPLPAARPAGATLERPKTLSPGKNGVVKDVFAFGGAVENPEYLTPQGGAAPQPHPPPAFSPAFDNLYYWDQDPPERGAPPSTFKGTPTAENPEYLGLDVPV
Test [3] can be described thus: reduced viability of SK-BR-3 breast cancer cells – cell-based, 24 h, human, pilot screen (AID 572;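 active means viability at or below 10% of carrier control in both of two separate runs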;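 further: compound exposure lasted between 18 and 24 h rather than exactly 24 h; 100% = carrier-treated control wells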). The conditions noted are these: SK-BR-3 viability, CellTiter-Glo luminescence, at 10 µM, stronger effect = lower value.
The nature of test [4]: HUVEC growth inhibition – cell-based, human, primary screen (AID 575;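 active means viability at or below 30% in both replicate assays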;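 further: 100% = median of untreated cell wells with 0.1% DMSO on each plate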). The conditions noted are these: HUVEC proliferation, CellTiter-Glo luminescence, 72 h; at 10 µM; stronger effect = lower value. In short, it runs like this: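 Assay system: primary human umbilical vein endothelial cells / Buffer or medium: endothelial basal medium with 2% FBS plus growth supplements / Compound dosing: one dose, 10 µM final, 0.1% DMSO / Timing: 72 h treatment at 37 °C / Signal: CTG luminescence / Benchmarks: 32 DMSO-only cell-control wells (high), 32 MePR drug-control wells (low) per plate / Plate: collagen-coated 384-well format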
(Cellular ATP, detected with luciferase, serves as a proxy for viable cell number.)

The nature of test [5]: H69AR cell proliferation blockers – human, duplicate replicates, primary screen (AID 580;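 active means viability at or under a set limit in both replicates, limit being median viability minus 3 SD, cut at about 48% in these data, passing the limit was not always enough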;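 further: 100% = mean luminescence of untreated wells and 0% = no signal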). The conditions noted are these: H69AR lung tumor cells viability, ATP luminescence, 72 h; at 10 µM; stronger effect = lower value.
Test [6] is described as follows: MRP1 drug-resistance reversers in H69AR cells – cell-based, doxorubicin co-treatment, pilot screen (AID 601;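 active means viability loss from added drug above about 55%, and viability with drug at most 40%, in both replicates, limit read from the data, passing the limit was not always enough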). The settings on record: CellTiter-Glo, 72 h, at 10 µM; for differential viability (reversal): stronger effect = higher value.
The nature of test [7]: yeast transport mutant growth inhibition pilot in 384-well plates, post-Golgi transport modulator project (AID 636; in the data active means inhibition above about 31%). The settings on record: absorbance 615 nm, about 18 h, stronger effect = higher value.
The nature of test [8]: growth suppression of yeast trafficking mutant, preliminary HTS, modulators of trafficking downstream of Golgi apparatus project, 1536-format plate, OD 615 nm (AID 637; in the data active means inhibition above about 30%). The conditions noted are these: yeast transport mutant growth, absorbance 615 nm, 18 h; stronger effect = higher value.
The mark [9] stands for this setting: H69AR cells + 2 uM doxorubicin, measured here: viability with 2 uM doxorubicin, stronger effect = lower value.
Setting [10] is: H69AR cells, compound alone cytotoxicity.

On to `O=C(NC1CCCC1)c1c[nH]c2ccc(F)cc2c1=O`, for which the viability in test [1] is 97.5%; in test [3] it was 97.5% (inactive); in test [4], 92.6% (inactive); in test [5], 92% (inactive); in test [6] (setting [9]) it was 82.1%; in test [6] (setting [10]), 92%. Moreover, the Her2 level in test [2] is 90.5% (inactive). In addition, the differential viability (reversal) in test [6] (H69AR cells + 2 uM doxorubicin) is 9.81% (inactive). Also, the inhibition in test [7] is -5.41% (inactive); in test [8], -3.67% (inactive).
With `CN(CC(=O)Nc1ccc2c(c1)OCCO2)S(=O)(=O)c1ccc(Br)s1`, the viability in test [1] is 90.5%; in test [3] it was 90.5% (inactive); in test [4], 111% (inactive); in test [5] it was 83.3% (inactive); in test [6] (setting [9]), 94%; in test [6] (setting [10]), 83.3%. Moreover, the Her2 level in test [2] is 94.5% (inactive). The differential viability (reversal) in test [6] (H69AR cells + 2 uM doxorubicin) was -10.7% (inactive). Moreover, the inhibition in test [7] is -2.63% (inactive); in test [8] it was -10.8% (inactive).
Turning to `CCOc1ccccc1CNC(=O)CCN1C(=O)COc2ccccc21`, the viability was 104% in test [1]; 104% (inactive) in test [3]; 88.8% (inactive) in test [4]; 92.9% (inactive) in test [5]; 89.5% in test [6] (setting [9]); 92.9% in test [6] (setting [10]). The Her2 level in test [2] is 110% (inactive). Besides, the differential viability (reversal) in test [6] (H69AR cells + 2 uM doxorubicin) was 3.42% (inactive). Moreover, the inhibition is -1.15% (inactive) in test [7] and -7% (inactive) in test [8].
On to `C=CCn1c(=O)/c(=C/c2ccc(O)cc2)s/c1=C(/C#N)c1nnc2n1CCCCC2`, for which the viability was 93.5% in test [1]; 93.5% (inactive) in test [3]; 83.4% (inactive) in test [4]; 85.5% (inactive) in test [5]; 77% in test [6] (setting [9]); 85.5% in test [6] (setting [10]). Further, the Her2 level in test [2] is 103% (inactive). Also, the differential viability (reversal) in test [6] (H69AR cells + 2 uM doxorubicin) is 8.51% (inactive). In addition, the inhibition in test [7] was -5.27% (inactive); in test [8], -2.83% (inactive).
Regarding `O=C1NC(c2ccccc2)(C(F)(F)F)SC2=CCCCCN12` (stereo not given), the viability in test [1] was 90.5%; in test [3], 90.5% (inactive); in test [4], 86.2% (inactive); in test [5], 94.3% (inactive); in test [6] (setting [9]), 92%; in test [6] (setting [10]), 94.3%. In addition, in test [2], the Her2 level was 106% (inactive). Besides, the differential viability (reversal) in test [6] (H69AR cells + 2 uM doxorubicin) is 2.37% (inactive). Further, the inhibition was -3.29% (inactive) in test [7] and -3.33% (inactive) in test [8].
Turning to `Oc1cc(NCc2cccnc2)ccc1-c1nc2ccccc2o1`, the viability in test [1] was 86.5%; in test [3], 86.5% (inactive); in test [4], 97.2% (inactive); in test [5] it was 82.7% (inactive); in test [6] (setting [9]), 90.1%; in test [6] (setting [10]), 82.7%. For the same compound, the Her2 level in test [2] is 94% (inactive). Also, in test [6] (H69AR cells + 2 uM doxorubicin), the differential viability (reversal) is -7.37% (inactive). The inhibition is 1.17% (inactive) in test [7] and 10.8% (inactive) in test [8].
For the compound `CCN(C(=O)CCc1nc(-c2ccccc2F)no1)c1cc(OC)ccc1OC`, the viability is 87.5% in test [1]; 87.5% (inactive) in test [3]; 68.1% (inactive) in test [4]; 92.4% (inactive) in test [5]; 94.8% in test [6] (setting [9]); 92.4% in test [6] (setting [10]). Further, the Her2 level in test [2] is 130% (inactive). Moreover, in test [6] (H69AR cells + 2 uM doxorubicin), the differential viability (reversal) is -2.4% (inactive). Besides, the inhibition is 1.71% (inactive) in test [7] and 0.33% (inactive) in test [8].
Turning to `c1ccc(Oc2ccc(-n3cnnn3)cc2)cc1`, the viability is 102% in test [1]; 102% (inactive) in test [3]; 95.7% (inactive) in test [4]; 94.2% (inactive) in test [5]; 78.8% in test [6] (setting [9]); 94.2% in test [6] (setting [10]). The Her2 level in test [2] was 122% (inactive). For the same compound, the differential viability (reversal) in test [6] (H69AR cells + 2 uM doxorubicin) was 15.4% (inactive). For the same compound, the inhibition is -0.52% (inactive) in test [7] and -12.2% (inactive) in test [8].
In the case of `Cc1cccc(N=C2NC(=O)CS2)c1C`, the viability is 108% in test [1]; 108% (inactive) in test [3]; 87.1% (inactive) in test [4]; 91.9% (inactive) in test [5]; 88.3% in test [6] (setting [9]); 91.9% in test [6] (setting [10]). In test [2], the Her2 level was 80% (inactive). In addition, the differential viability (reversal) in test [6] (H69AR cells + 2 uM doxorubicin) is 3.6% (inactive). In addition, the inhibition in test [7] was 0.4% (inactive); in test [8], -0.81% (inactive).
With `O=C(OCc1nnc(-c2ccc(Cl)cc2)o1)c1ccc(=O)n(Cc2ccccc2)n1`, the viability in test [1] was 84.5%; in test [3] it was 84.5% (inactive); in test [4], 102% (inactive); in test [5], 95.1% (inactive); in test [6] (setting [9]), 82.1%; in test [6] (setting [10]), 95.1%. Moreover, in test [2], the Her2 level was 84.5% (inactive). In test [6] (H69AR cells + 2 uM doxorubicin), the differential viability (reversal) was 13.1% (inactive). The results for the inhibition in test [7] and in test [8] were -4.81% (inactive) and -9% (inactive), respectively.
As for `COc1ccc(OC)c(NC(=O)C2CCN(c3cc(-c4ccccc4)nc4ncnn34)CC2)c1`, the viability is 95.5% in test [1]; 95.5% (inactive) in test [3]; 71% (inactive) in test [4]; 75.4% (inactive) in test [5]; 76.1% in test [6] (setting [9]); 75.4% in test [6] (setting [10]). Moreover, the Her2 level in test [2] is 76.5% (inactive). In addition, the differential viability (reversal) in test [6] (H69AR cells + 2 uM doxorubicin) is -0.75% (inactive). Also, the figures for the inhibition in test [7] and in test [8] were -0.66% (inactive) and -0.48% (inactive), respectively.
In the case of `Cc1nn(Cc2ccc(C(=O)NC3CCCCC3)o2)c(C)c1Br`, the viability is 94.5% in test [1]; 94.5% (inactive) in test [3]; 86.9% (inactive) in test [4]; 92.9% (inactive) in test [5]; 98.7% in test [6] (setting [9]); 92.9% in test [6] (setting [10]). Further, in test [2], the Her2 level was 90% (inactive). The differential viability (reversal) in test [6] (H69AR cells + 2 uM doxorubicin) was -5.8% (inactive). Further, the inhibition in test [7] was -3.29% (inactive); in test [8], -5.17% (inactive).
For `Cn1c2c(c(=O)n(C)c1=O)C(CC(=O)Nc1ccccc1)C(=O)N2` (stereo not given), the viability is 106% in test [1]; 106% (inactive) in test [3]; 106% (inactive) in test [4]; 108% (inactive) in test [5]; 86.4% in test [6] (setting [9]); 108% in test [6] (setting [10]). Moreover, in test [2], the Her2 level was 78.5% (inactive). Besides, the differential viability (reversal) in test [6] (H69AR cells + 2 uM doxorubicin) is 21.8% (inactive). In addition, the inhibition in test [7] was -2.97% (inactive); in test [8], 8.57% (inactive).
As to `c1ccc(-c2nnc(OCCN3CCOCC3)c3ccccc23)cc1`, the viability in test [1] was 112%; in test [3], 112% (inactive); in test [4] it was 87.3% (inactive); in test [5], 84.2% (inactive); in test [6] (setting [9]) it was 89.9%; in test [6] (setting [10]), 84.2%. In addition, in test [2], the Her2 level was 118% (inactive). Moreover, in test [6] (H69AR cells + 2 uM doxorubicin), the differential viability (reversal) was -5.76% (inactive). For the same compound, the inhibition in test [7] is -4.08% (inactive); in test [8] it was 2.62% (inactive).
For the compound `COc1cc(NS(=O)(=O)c2ccc(Br)s2)cc(OC)c1`, the viability was 87% in test [1]; 87% (inactive) in test [3]; 89.6% (inactive) in test [4]; 99.9% (inactive) in test [5]; 94.3% in test [6] (setting [9]); 99.9% in test [6] (setting [10]). Moreover, the Her2 level in test [2] was 104% (inactive). Besides, in test [6] (H69AR cells + 2 uM doxorubicin), the differential viability (reversal) is 5.59% (inactive). Further, the inhibition in test [7] is -6.53% (inactive); in test [8], -7.7% (inactive).

As a reminder, the viability is a read-out of living cells in per cent, often relative to untreated cells. Usually inhibition stands for the drop in the measured response relative to a control, in per cent.

(Values after PubChem BioAssay.)
